# This is a sample that favours compounds with a hit; in the whole collection about 3.7% have one here.
# KCNK9 inh: inhibitors of human KCNK9 two-pore domain potassium channel; Q9NPC2; HEK293 KCNK9, FluxOR thallium flux fluorescence; active compounds read low; B-score at 10 µM; hit rate 1.2% among 310,000;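 active = ratio B-score over 3 SD below the library mean, with starting fluorescence within 5 SD of its mean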;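 note: negative B-score means less thallium flux so channel inhibition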
# Target sequence (Q9NPC2 whole entry, looked up, the tested form may be a part): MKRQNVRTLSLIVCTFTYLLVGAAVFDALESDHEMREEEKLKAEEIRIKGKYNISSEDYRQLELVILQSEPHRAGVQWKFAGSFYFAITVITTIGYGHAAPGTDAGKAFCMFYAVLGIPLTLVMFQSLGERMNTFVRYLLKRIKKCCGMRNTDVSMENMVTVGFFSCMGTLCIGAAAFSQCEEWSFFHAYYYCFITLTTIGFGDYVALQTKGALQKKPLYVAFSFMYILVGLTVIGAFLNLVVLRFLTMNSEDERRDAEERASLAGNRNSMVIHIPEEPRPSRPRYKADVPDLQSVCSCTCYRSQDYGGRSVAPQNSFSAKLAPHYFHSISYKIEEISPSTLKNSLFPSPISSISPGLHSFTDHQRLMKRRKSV
# KCNK3 block: human KCNK3 channel inhibition, primary screen | hit rate 0.84% among 340,000 | CHO-KCNK3 thallium flux, FluxOR fluorescence; active compounds read low | O14649 | B-score at 10 µM;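 active = B-score under library mean minus 4 SD, starting fluorescence ratio at most library mean plus 5 SD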;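 note: more negative B-score means stronger inhibition of thallium flux through KCNK3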
# Target sequence (O14649 whole entry, looked up): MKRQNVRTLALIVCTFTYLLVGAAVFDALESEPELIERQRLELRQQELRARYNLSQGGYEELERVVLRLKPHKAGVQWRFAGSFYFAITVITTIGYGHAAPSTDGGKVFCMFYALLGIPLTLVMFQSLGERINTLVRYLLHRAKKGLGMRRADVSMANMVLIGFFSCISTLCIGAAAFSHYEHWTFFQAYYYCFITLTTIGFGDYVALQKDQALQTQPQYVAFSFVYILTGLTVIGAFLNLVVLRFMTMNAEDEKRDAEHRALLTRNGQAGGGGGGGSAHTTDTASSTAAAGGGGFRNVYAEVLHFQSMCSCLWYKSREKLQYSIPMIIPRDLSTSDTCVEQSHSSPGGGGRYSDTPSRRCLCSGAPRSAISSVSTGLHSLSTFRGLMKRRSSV
# Kir21 inh: blocks the mouse Kir2.1 inward-rectifier potassium channel. P35561. HEK293-Kir2.1, FluxOR thallium flux fluorescence; active compounds read low. B-score at 10 µM. hit rate 0.85% among 310,000. AID 1672;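 active = fluorescence ratio B-score at or below minus 3 SD of library scores, with starting-brightness B-score within 2 SD, cut at about -4.2 in these data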;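 note: channel flux triggered by added potassium and thallium sulfate stimulus; B-score of peak minus minimum fluorescence over baseline after thallium stimulus; more negative B-score means stronger Kir2.1 block with less thallium influx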
# KCNQ1 act: potentiators or activators of human KCNQ1 potassium channel; CHO-K1 KCNQ1, thallium flux FluxOR fluorescence; active compounds read high; B-score at 10 µM; hit rate 0.35% among 310,000; AID 2648;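 active = fluorescence ratio B-score, a plate-corrected score, at least three library SD, with initial intensity B-score within 5 SD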
#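 System: Stable KCNQ1 CHO-K1 line | Incubation: 90 min dye loading and 20 min compound exposure, both at room temperature | Measure: Ratio B score | Medium: Assay buffer for compound exposure, DMSO matched across wells | Compound dosing: Single-concentration screen | Probe or stimulus: K+/Tl+ depolarizing stimulus | Measured by: Kinetic FluxOR fluorescence, 10 s baseline plus 110 s post-stimulus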
# hERG protect: hERG (human) protection from proarrhythmic block | CHO-hERG, FluxOR thallium flux, dofetilide IC70 present | activation (rescue from dofetilide block), less the hit threshold, % at 10 µM | Q12809 | hit rate 0.51% among 310,000 | AID 1511;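 active = activation above the mean of controls blocked by dofetilide plus 5 SD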;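 note: thallium influx through hERG after potassium depolarization seen as dye fluorescence rise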
# KCNQ1 inh: inhibitors of human KCNQ1 potassium channel. P51787. CHO-K1 KCNQ1, FluxOR thallium flux fluorescence; active compounds read high. B-score at 10 µM. hit rate 1.3% among 310,000. AID 2642;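 active = compounds whose thallium flux B-score, printed positive for inhibition, exceeds three library SD while starting fluorescence stays within three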;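 note: channel opened by potassium depolarization with thallium stimulus after 20 min compound exposure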
# KCNQ1 inh valid: confirmation of human KCNQ1 potassium channel inhibitors. shares compounds with KCNQ1 inh. KCNQ1 cell line, FluxOR thallium flux fluorescence. inhibition, % at 10 µM. hit rate 93% among 1,600;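 active = primary screen active, with duplicate mean exceeding buffer control mean plus 3 SD of buffer wells, cut at about 28% in these data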;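 note: 0% = buffer control ratio and 100% = XE991 inhibitor control ratio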
# CHO Tl flux: KCNQ1 inhibitor counter-screen hit in parental CHO cells | shares compounds with KCNQ1 inh | parental CHO-K1, FluxOR thallium flux fluorescence ratio; active compounds read low; zero means no signal rise above baseline | fluorescence ratio (Tl flux) at 10 µM | hit rate 21% among 1,600;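 active = mean of duplicate thallium-flux fluorescence ratios in parental host cells more than 5 SD below the buffer control mean, cut at about 0.38 in these data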;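 note: ratio is peak minus minimum fluorescence divided by baseline fluorescence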
# KCNQ1 ephys val: human KCNQ1 inhibition validated by electrophysiology | KCNQ1-CHO cells, automated patch clamp current | shares compounds with KCNQ1 inh | calls only at 10 µM | hit rate 20% among 490 | AID 624120;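 active = KCNQ1 current drop exceeding 3 SD of negative control wells, seen in both duplicate runs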;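 note: steady state current during a 2 s step from -80 to +40 mV; negative values mean current inhibition and positive values mean potentiation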
# KCNQ2 spec: selectivity of KCNQ1 inhibitors: inhibition of rat KCNQ2 channel; shares compounds with KCNQ1 inh; KCNQ2 cells, FluxOR thallium flux fluorescence; inhibition, % at 10 µM; hit rate 71% among 1,600; AID 651746;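 active = mean percent inhibition of the KCNQ2 thallium signal more than 5 SD above the buffer-only control wells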;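 note: KCNQ2 expressed in CHO cells; 0% = buffer control wells and 100% = XE-991 inhibitor control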
# KCNQ1-KCNE1 inh: human KCNQ1/KCNE1 inhibition in KCNQ1 specificity screen; shares compounds with KCNQ1 inh; KCNQ1/KCNE1 cells, FluxOR thallium flux fluorescence; inhibition, % at 10 µM; hit rate 77% among 1,600;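 active = mean percent inhibition of duplicate wells above the buffer-only control mean plus 3 SD of those controls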;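 note: 0% = buffer only wells and 100% = XE-991 inhibitor control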
# * marks the source's active call; other numbers are inactive results; i = inactive; nt = no result given; + = active, no number.
SMILES,KCNK9 inh,KCNK3 block,Kir21 inh,KCNQ1 act,hERG protect,KCNQ1 inh,KCNQ1 inh valid,CHO Tl flux,KCNQ2 spec,KCNQ1-KCNE1 inh,others
CCCCOc1[nH]c2nc(-c3ccco3)n(Cc3ccco3)c(=N)c2c1C#N,-7.2*,i,-3.3,i,-17,14*,76*,0.5,78%*,81%*,
OCCNc1nc(Nc2ccccc2)nc(Nc2ccccc2)n1,i,i,2.2,i,-10,i,nt,nt,nt,nt,
O=C(CNC(=O)c1cccc(F)c1)NC1CC1,nt,i,nt,nt,nt,nt,nt,nt,nt,nt,
Cc1ccccc1N1C(=O)c2cccc3c(N(C)CCO)ccc(c23)C1=O,i,i,-7.3,i,-32,i,nt,nt,nt,nt,
CCCc1cc(NCc2ccccn2)n2nc(C)c(-c3ccccc3)c2n1,i,i,-0.25,i,-16,8*,56*,0.42,108%*,84%*,
Cc1cccc(C)c1OCc1cc(C(=O)N2CCC(c3ccccc3)CC2)no1,i,i,-1.5,i,-10,9*,119*,0.4,110%*,168%*,KCNQ1 ephys val=i
COc1ccc(C)cc1NC(=S)N1CCN(S(C)(=O)=O)CC1,i,i,0.07,i,-4,i,nt,nt,nt,nt,
CN(C)CC/C=C1\c2ccccc2COc2ccccc21,i,i,-0.01,i,-7,i,nt,nt,nt,nt,
CCOC(=O)c1c(C)[nH]c(C(=O)C(C)OC(=O)c2cccc(OCc3c(C)noc3C)c2)c1C (centres undefined),i,-12*,0.47,i,-3,17*,127*,0.46,109%*,138%*,KCNQ1 ephys val=i
COc1cccc(CNC(=O)CCNC(=O)Cn2ccc3ccccc3c2=O)c1,i,i,0.16,i,-17,7*,0,0.56,i,i,
COc1ccccc1COc1ccc2c(C)c(CC(=O)O)c(=O)oc2c1C,i,i,1.1,i,-6,i,nt,nt,nt,nt,
c1coc(-c2nnc3sc(-c4cccs4)nn23)c1,nt,i,nt,nt,nt,nt,nt,nt,nt,nt,
O=C(CSc1nnc2n1CCCN2C(=S)Nc1ccc(Cl)cc1)c1ccccc1,i,i,-0.12,i,-20,9*,102*,0.53,i,70%*,KCNQ1 ephys val=i
OCCNCc1cc(Br)ccc1OCc1ccc(Cl)cc1Cl,i,i,-0.26,i,-21,i,nt,nt,nt,nt,
S=C(NCCN(C1CCCCC1)C1CCCC1)Nc1cccc(Cl)c1,i,i,-4.5*,i,-13,6*,80*,0.43,92%*,i,
Cc1cc2c(NC(=O)Nc3ccc(C(C)(C)C)cc3)cccc2nn1,i,i,1.9,i,-19,7*,118*,0.45,81%*,68%*,KCNQ1 ephys val=i
CCOc1ccc(N(C)S(=O)(=O)c2ccc(-c3cc(C)no3)s2)cc1,i,i,0.65,i,-6,i,nt,nt,nt,nt,
Cc1cccc(N2C(=O)c3cccc4c(N(C)CCO)ccc(c34)C2=O)c1,i,i,-5,i,-17,7*,122*,0.25*,i,i,
O=C(c1cc(COc2cccc3cnccc23)on1)N1CCCC(CCCO)C1 (centres undefined),i,i,2.3,i,-24,14*,108*,0.47,92%*,44%*,KCNQ1 ephys val=i
COc1ccccc1CN(C(=O)c1cnccn1)C(C(=O)NC1CCCCC1)c1cc(OC)c(OC)c(OC)c1 (centres undefined),i,i,1.8,i,-15,i,nt,nt,nt,nt,
CCn1c(/C=C/c2ccc(O)c(O)c2)nc2ccccc2c1=O,i,i,-2.9,i,-17,7*,30*,0.52,i,i,
COc1ccc(NC(C)C(=O)Nc2ccc(C(C)(C)C)cc2)cc1Cl (centres undefined),i,i,-0.02,i,-4,7*,146*,0.39,92%*,167%*,KCNQ1 ephys val=i
Cc1ccc(S(=O)(=O)NC(C)C(c2cccs2)N2CCN(c3ccccc3)CC2)cc1 (centres undefined),i,i,0.36,i,-5,7*,68*,0.45,89%*,92%*,
CCOC(=O)c1c(-c2ccccc2)csc1NC(=O)C1CCCO1 (centres undefined),i,i,0.04,i,-1,i,nt,nt,nt,nt,
COc1nc(-c2ccccc2)cc(-c2ccc(OC)c(OC)c2)n1,i,i,0.57,i,-17,7*,119*,0.39,110%*,131%*,KCNQ1 ephys val=i
SMILES,KCNK9 inh,KCNK3 block,Kir21 inh,KCNQ1 act,hERG protect,KCNQ1 inh,KCNQ1 inh valid,CHO Tl flux,KCNQ2 spec,KCNQ1-KCNE1 inh,others
COc1ccc(N(CC(=O)NC(C)(C)C)C(=O)CCC(=O)Nc2nccs2)c(OC)c1,i,i,0.09,i,-1,i,nt,nt,nt,nt,
Cc1[nH]n(-c2ccccc2)c(=O)c1N=Nc1c(O)cc(S(=O)(=O)N(C)C)c2ccccc12,i,i,-0.42,i,-24,10*,124*,0.47,72%*,i,KCNQ1 ephys val=i
Cc1ccc(NC(=O)c2sc3nc(C)nc(N4CCN(c5ccccn5)CC4)c3c2C)c(C)c1,i,i,0.54,i,-13,8*,84*,0.46,97%*,98%*,
N#CC1=C(N)Oc2cc(O)c(Cl)cc2C1c1cccnc1 (centres undefined),i,i,-7.3,i,-25,i,nt,nt,nt,nt,
CC(=O)c1ccc(NC(=O)CN2C(=O)NC(C)(C3CCCCC3)C2=O)cc1 (centres undefined),nt,i,nt,nt,nt,nt,nt,nt,nt,nt,
CCOc1ccccc1C(C(=O)NC1CCCC1)N(C(=O)c1csnn1)C1CC1 (centres undefined),i,i,-1.5,i,-6,i,nt,nt,nt,nt,
CN(Cc1ccno1)C(=O)CC1C(=O)NCCN1CC(c1ccccc1)c1ccccc1 (centres undefined),i,i,0.14,i,-12,i,nt,nt,nt,nt,
Oc1ccccc1C1=NN(c2ccccc2)C(c2ccc(F)cc2)C1 (centres undefined),i,i,2.5,i,-5,i,nt,nt,nt,nt,
Cc1cc(S(=O)(=O)N2CCN(c3ccccc3C)CC2)ccc1F,i,-9.8*,-0.05,i,-11,11*,168*,0.35*,i,i,

# Source: PubChem (Johns Hopkins Ion Channel Center)
